The text below walks through data of ChEMBL document CHEMBL4028873, “The Discovery of a Dual TTK Protein Kinase/CDC2-Like Kinase (CLK2) Inhibitor for the Treatment of Triple Negative Breast Cancer Initiated from a Phenotypic Screen” (J Med Chem, 2017).

pIC50: −log10 of the molar value. Active and inactive are the calls of the source. No cut-off for these calls is given here.

The inhibition is the percentage by which the read-out fell short of the control. As usually defined, the MRT is the average time that molecules of a dose stay in the body. One may read the pIC50 as the IC50 on a negative log10 scale, so that one unit is a factor of ten. The term clearance denotes the rate of elimination divided by the concentration.

Data set [1] concerns the target Dual specificity protein kinase CLK1 (Homo sapiens) (UniProt P49759). To be noted: 3 uM.
Data set [2] has as its target T1, Phosphatidylinositol 5-phosphate 4-kinase type-2 gamma (Homo sapiens) (UniProt Q8TBX8).
T1 sequence (whole entry): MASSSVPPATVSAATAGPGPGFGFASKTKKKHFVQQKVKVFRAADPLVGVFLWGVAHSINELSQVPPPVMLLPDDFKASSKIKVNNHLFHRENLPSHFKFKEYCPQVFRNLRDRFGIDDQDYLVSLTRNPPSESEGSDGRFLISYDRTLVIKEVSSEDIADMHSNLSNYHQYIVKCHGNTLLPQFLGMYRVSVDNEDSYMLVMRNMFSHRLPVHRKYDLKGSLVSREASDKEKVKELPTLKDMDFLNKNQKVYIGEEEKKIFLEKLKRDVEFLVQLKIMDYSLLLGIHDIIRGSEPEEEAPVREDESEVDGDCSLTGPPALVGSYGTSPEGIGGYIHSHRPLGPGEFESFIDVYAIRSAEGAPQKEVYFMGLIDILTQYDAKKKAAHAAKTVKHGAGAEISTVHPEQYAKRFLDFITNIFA
As to the kind of experiment: Binding affinity to PIP4K2C in human HCT116 cell lysate at 3 uM after 1 hr by LC-MS/MS analysis. In outline:
(§1)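 ActivX KiNative cellular kinase profiling. HCT-116 cells were grown in RPMI-1640 with 10% FBS and exposed to compound at 3 μM for 1 h, with DMSO-only controls. Cells were then washed with ice-cold PBS, scraped, pelleted and stored at −80 °C. Kinase binding was reported as percent occupancy relative to the untreated controls.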

The nature of data set [3]: Metabolic stability in human liver S9 fraction assessed as percent of compound remaining after 60 mins. To be noted: read-out: Stability. It is filed as ADME, tissue-based.
Data set [4] deals with T2, c-Jun N-terminal kinase, JNK (Homo sapiens, UniProt P45983+P53779+P45984). As to the kind of experiment: Binding affinity to JNK1/JNK2/JNK3 in human HCT116 cell lysate at 3 uM after 1 hr by LC-MS/MS analysis. Put shortly: as §1
Data set [5] can be described thus: Mean residence time in rat at 2 mg/kg, iv. It is filed as ADME, organism-based. To be noted: in vivo.
Data set [6] concerns MDA-MB-231. Description: Antiproliferative activity against human MDA-MB-231 cells after 3 days by CellTiter-Glo assay. Type of data set: functional, cell-based. In outline: (§2)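 Cell lines kept in vendor-recommended growth media; 3-day compound exposure, then CellTiter-Glo luminescence read. Percent inhibition per concentration normalized to DMSO control, triplicate wells.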
Background: ATP-based viability assays read luminescence as a measure of living cells.

Data set [7] deals with CAL-51. Description: Antiproliferative activity against human CAL51 cells xenografted in SCID mouse assessed as tumor growth inhibition at 20 mg/kg, iv administered every 7 days for 16 days relative to control. It is filed as functional. To be noted: CAL-51, iv, read-out: TGI. In outline: (§3)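 Mice bearing tumors of about 125 mm3 randomized (n = 8−10/group) and given compound intravenously at the listed doses and schedules. Tumors measured twice weekly by digital caliper on long and short axes; volume = width² × length/2.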
In general terms: Xenograft models place foreign cells or tissue in a host animal.

The test system of data set [8] is MDA-MB-468. As to the kind of experiment: Antiproliferative activity against human MDA-MB-468 cells after 3 days by CellTiter-Glo assay. Type of data set: functional, cell-based. Put shortly:
as §2

Data set [9] deals with T3, Dual specificity tyrosine-phosphorylation-regulated kinase 3 (Homo sapiens, UniProt O43781).
T3 sequence (O43781 whole entry): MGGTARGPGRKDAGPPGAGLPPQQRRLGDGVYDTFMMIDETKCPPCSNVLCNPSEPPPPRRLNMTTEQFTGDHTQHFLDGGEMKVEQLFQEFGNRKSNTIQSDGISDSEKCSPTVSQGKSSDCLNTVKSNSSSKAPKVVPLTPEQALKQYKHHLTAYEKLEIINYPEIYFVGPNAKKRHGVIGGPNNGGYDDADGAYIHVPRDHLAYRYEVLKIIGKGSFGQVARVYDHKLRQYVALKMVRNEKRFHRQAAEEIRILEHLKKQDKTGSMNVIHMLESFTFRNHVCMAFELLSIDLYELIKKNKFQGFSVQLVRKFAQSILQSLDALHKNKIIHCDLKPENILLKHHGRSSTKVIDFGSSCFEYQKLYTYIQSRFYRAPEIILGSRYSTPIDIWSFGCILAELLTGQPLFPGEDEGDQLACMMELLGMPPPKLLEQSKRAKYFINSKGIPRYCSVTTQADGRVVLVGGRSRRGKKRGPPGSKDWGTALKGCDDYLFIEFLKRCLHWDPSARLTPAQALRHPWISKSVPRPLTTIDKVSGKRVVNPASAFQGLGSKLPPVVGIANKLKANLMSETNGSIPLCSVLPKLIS
Description: Inhibition of human full length recombinant GST-tagged DYRK3 expressed in baculovirus by Z'-LYTE assay.

The subject of data set [10] is Mus musculus. As to the kind of experiment: Toxicity in SCID mouse xenografted with human CAL51 cells assessed as loss in body weight at 20 mg/kg, iv administered every 7 days for 16 days relative to control. Type of data set: organism-based. To be noted: in vivo.
In data set [11] the test system is CAL-51. Description: Antiproliferative activity against human CAL51 cells xenografted in SCID mouse assessed as tumor growth inhibition at 10 mg/kg, iv administered every 3 days for 16 days relative to control. To be noted: CAL-51, iv, read-out: TGI. Type of data set: functional. Put shortly: as §3
Data set [12] addresses T4, Phosphorylase b kinase gamma catalytic chain, skeletal muscle/heart isoform (Homo sapiens, UniProt Q16816). To be noted: 3 uM.
In data set [13] the target is T5, Phosphatidylinositol 5-phosphate 4-kinase type-2 gamma (Homo sapiens, UniProt Q8TBX8).
T5 sequence (Q8TBX8 whole entry): T1 sequence (whole entry)
Description: Inhibition of PIP4K2C in human HCT116 cell lysate after 1 hr by LC-MS/MS analysis relative to control.

The target in data set [14] is Dual specificity tyrosine-phosphorylation-regulated kinase 1A (Homo sapiens, UniProt Q13627). As to the kind of experiment: Inhibition of human full length GST-tagged DYRK1A expressed in baculovirus by Z'-LYTE assay.
Data set [15] in a line: Volume of distribution at steady state in rat at 2 mg/kg, iv. To be noted: in vivo, read-out: Vdss. Type of data set: ADME, organism-based.
For data set [16], the system named is CAL-51. Description: Antiproliferative activity against human CAL51 cells xenografted in SCID mouse assessed as tumor growth inhibition at 20 mg/kg, iv administered every 3 days for 16 days relative to control. Type of data set: functional. To be noted: CAL-51, iv, read-out: TGI. Put shortly:
as §3

Data set [17] can be described thus: Clearance in SCID mouse at 5 mg/kg, iv. It is filed as ADME, organism-based. To be noted: in vivo.
Data set [18] deals with Dual specificity protein kinase CLK2 (Homo sapiens) (UniProt P49760). To be noted: 3 uM.
Chain of Dual specificity protein kinase CLK2 (Homo sapiens) (P49760 whole entry, looked up): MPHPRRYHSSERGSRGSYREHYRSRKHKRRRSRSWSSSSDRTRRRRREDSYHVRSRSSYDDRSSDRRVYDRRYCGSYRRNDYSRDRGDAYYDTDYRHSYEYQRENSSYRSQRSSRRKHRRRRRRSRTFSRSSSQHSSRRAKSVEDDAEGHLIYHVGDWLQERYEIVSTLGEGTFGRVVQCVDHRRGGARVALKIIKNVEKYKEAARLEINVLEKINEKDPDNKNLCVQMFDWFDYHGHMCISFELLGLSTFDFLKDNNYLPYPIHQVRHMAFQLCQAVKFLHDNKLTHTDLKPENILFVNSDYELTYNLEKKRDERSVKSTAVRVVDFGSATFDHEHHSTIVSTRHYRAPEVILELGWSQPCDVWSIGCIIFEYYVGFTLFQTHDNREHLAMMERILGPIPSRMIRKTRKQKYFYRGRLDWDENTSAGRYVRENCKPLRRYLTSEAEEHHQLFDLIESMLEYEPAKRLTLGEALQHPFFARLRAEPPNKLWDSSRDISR
Data set [19] has as its system Mus musculus. As to the kind of experiment: Toxicity in SCID mouse xenografted with human CAL51 cells assessed as loss in body weight at 10 mg/kg, iv administered every 3 days for 16 days relative to control. It is filed as organism-based. To be noted: in vivo.
The target in data set [20] is Voltage-gated inwardly rectifying potassium channel KCNH2 (Homo sapiens, UniProt Q12809). Description: Inhibition of human ERG.
Chain of Voltage-gated inwardly rectifying potassium channel KCNH2 (Q12809 whole entry): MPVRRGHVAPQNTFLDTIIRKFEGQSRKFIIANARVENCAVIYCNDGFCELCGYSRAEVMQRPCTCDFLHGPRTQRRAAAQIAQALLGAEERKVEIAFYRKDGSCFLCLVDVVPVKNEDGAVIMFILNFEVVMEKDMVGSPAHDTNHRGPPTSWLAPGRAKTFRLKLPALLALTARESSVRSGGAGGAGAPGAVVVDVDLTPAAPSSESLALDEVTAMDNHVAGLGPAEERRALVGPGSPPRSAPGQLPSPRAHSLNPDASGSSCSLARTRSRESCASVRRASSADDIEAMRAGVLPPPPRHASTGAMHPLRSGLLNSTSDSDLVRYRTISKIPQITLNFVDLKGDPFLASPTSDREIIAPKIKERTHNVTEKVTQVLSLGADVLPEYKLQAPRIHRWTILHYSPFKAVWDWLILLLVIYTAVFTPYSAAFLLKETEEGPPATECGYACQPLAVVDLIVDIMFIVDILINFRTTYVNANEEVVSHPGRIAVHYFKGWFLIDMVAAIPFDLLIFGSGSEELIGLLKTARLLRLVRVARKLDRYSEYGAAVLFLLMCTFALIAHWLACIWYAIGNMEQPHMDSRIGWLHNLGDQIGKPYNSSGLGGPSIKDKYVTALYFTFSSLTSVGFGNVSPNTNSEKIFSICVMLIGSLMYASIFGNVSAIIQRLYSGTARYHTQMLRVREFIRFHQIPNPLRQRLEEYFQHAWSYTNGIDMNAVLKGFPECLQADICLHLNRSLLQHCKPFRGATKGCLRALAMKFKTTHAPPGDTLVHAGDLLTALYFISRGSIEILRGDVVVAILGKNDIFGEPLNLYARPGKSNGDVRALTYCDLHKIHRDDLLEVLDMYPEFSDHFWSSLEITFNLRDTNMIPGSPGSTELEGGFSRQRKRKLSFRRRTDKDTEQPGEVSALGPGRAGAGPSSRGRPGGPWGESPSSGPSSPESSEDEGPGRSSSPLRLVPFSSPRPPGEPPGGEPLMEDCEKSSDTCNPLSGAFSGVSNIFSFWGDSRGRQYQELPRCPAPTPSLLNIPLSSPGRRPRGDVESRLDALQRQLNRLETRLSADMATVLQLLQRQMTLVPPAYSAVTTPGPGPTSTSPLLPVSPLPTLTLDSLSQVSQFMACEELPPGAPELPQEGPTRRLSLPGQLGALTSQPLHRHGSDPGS
Data set [21] addresses T2, c-Jun N-terminal kinase, JNK. Description: Inhibition of JNK1/JNK2/JNK3 in human HCT116 cell lysate after 1 hr by LC-MS/MS analysis relative to control.
The target of data set [22] is T4, Phosphorylase b kinase gamma catalytic chain, skeletal muscle/heart isoform. As to the kind of experiment: Binding affinity to PHKG1 in human HCT116 cells at 3 uM after 1 hr by LC-MS/MS analysis relative to control. Type of data set: cell-based. Put shortly:
as §1

T4 sequence (Q16816 whole entry, looked up, canonical isoform): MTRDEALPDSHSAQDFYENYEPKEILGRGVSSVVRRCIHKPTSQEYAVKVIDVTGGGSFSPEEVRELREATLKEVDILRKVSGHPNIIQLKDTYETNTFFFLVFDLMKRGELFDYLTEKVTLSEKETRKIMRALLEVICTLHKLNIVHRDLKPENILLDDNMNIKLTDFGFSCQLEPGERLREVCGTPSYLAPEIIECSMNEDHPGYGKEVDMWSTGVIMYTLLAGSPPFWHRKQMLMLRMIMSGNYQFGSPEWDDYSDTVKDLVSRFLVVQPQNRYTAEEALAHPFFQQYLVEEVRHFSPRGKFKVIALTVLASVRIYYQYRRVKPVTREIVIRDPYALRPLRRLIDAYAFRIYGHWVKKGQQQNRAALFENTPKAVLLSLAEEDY
Chain of Dual specificity protein kinase CLK1 (Homo sapiens) (P49759 whole entry, looked up): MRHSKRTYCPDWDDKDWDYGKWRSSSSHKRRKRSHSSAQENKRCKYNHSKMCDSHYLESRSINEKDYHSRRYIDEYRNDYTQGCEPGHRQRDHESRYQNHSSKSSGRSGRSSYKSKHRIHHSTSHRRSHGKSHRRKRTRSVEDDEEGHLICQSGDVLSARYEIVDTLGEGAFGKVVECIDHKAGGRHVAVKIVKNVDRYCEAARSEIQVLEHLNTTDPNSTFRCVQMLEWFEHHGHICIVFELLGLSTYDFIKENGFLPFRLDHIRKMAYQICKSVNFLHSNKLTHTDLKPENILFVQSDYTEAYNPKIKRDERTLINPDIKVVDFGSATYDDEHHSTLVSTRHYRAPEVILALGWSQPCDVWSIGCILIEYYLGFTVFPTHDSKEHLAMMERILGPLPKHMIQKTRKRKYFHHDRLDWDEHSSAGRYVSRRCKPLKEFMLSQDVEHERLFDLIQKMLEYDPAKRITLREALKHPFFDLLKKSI

Take `CNC(=O)c1ccc(Nc2nc(OC3CCCC3)c3c(-c4ccc5nc(C)oc5c4)c[nH]c3n2)c(OC)c1`: the inhibition in data set [1], in data set [12] and in data set [18] was > 80% throughout. For the same molecule, the Activity in data set [2] is > 75%; in [4], > 75%; in data set [10], “Non-Toxic”; in data set [19], 5%; in data set [22] it was 26%. Also, the remaining at 1 h in data set [3] came out at 91%. In data set [5], this molecule had a mean residence time MRT of 4.1 h. Moreover, the outcome in [6] and in [8] was Active. Further, the inhibition in vivo at 20 mg/kg is 70% in [7] and 71% in data set [16]. The pIC50 in data set [9] is 7.00; in data set [13], 5.89; in [14], 6.98; in [20] it was < 4.48; in data set [21], 6.17. Moreover, the inhibition in vivo at 10 mg/kg in data set [11] turned out to be 71%. Also, the Vd in data set [15] was determined as 2.3 L/kg. Besides, the clearance in data set [17] came to 8.48 mL/min/kg.
